The source made the active and inactive calls. The rule behind the calls is not given here.
How the values were obtained:
MCF7 = assay: Antiproliferative activity against human MCF7 cells after 48 hrs by MTT assay; format: functional, cell-based; settings: MCF7, 48 h
Outline: (§1)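 MTT dye-uptake viability assay; cells seeded at 2.5 × 10^3 per well, grown in RPMI 1640/DMEM with 10% FBS and penicillin/streptomycin at 37 °C, 5% CO2. Exposure to compounds for 48 h over 100 nM to 100 μM. IC50 versus untreated control, given as mean ± SD of three independent experiments.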

HCT-116 = assay: Antiproliferative activity against human HCT116 cells after 48 hrs by MTT assay; format: functional, cell-based; settings: HCT-116, 48 h; outline: as §1
PC-3 [1] = assay: Antiproliferative activity against human PC3 cells after 48 hrs by MTT assay; format: functional, cell-based; settings: PC-3, 48 h; outline: as §1
PC-3 [2] = assay: Inhibition of PI3K/Akt in human PC3 cells assessed as downregulation of NF-kB dependant MMP9 protein expression at 2.5 to 4.5 uM after 24 hrs by Western blot method; format: functional, cell-based
Outline: (§2)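 PC-3 cells exposed to indicated concentrations or DMSO, then lysed. Equal protein amounts analysed by western blotting, with β-actin as loading control. Representative of three independent experiments.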

[3] = biological target: RAC-alpha serine/threonine-protein kinase (Homo sapiens) (UniProt P31749); assay: Inhibition of AKT phosphorylation in human PC3 cells at 2.5 to 4.5 uM after 24 hrs by Western blot method; format: cell-based; outline: as §2
PC-3 [4] = assay: Effect on total mTOR protein expression in human PC3 cells at 2.5 to 4.5 uM after 24 hrs by Western blot method; format: ADME, cell-based; settings: pc-3, 24 h; outline: as §2
PC-3 [5] = assay: Induction of apoptosis in human PC3 cells assessed as caspase-3/7 activation by caspase3/7-Glo assay; format: functional, cell-based
Outline: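 Cells seeded at 5 × 10^3 per well in 96-well plates for 24 h, then treated. Caspase-3/7 Glo reagent/substrate mix added for 25 min, and luminescence read.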

PC-3 [6] = assay: Antimetastatic activity against human PC3 cells assessed as decrease in vimentin protein expression at 2.5 to 4.5 uM after 24 hrs by Western blot method; format: functional, cell-based; outline: as §2
PC-3 [7] = assay: Antimetastatic activity against human PC3 cells assessed as increase in E-cadherin protein expression at 2.5 to 4.5 uM after 24 hrs by Western blot method; format: functional, cell-based; outline: as §2
Homo sapiens [8] = species: Homo sapiens; assay: Inhibition of PI3K/Akt in human PC3 cells assessed as downregulation of NF-kB dependant MMP2 protein expression at 2.5 to 4.5 uM after 24 hrs by Western blot method; format: cell-based; outline: as §2
PC-3 [9] = assay: Inhibition of VEGF-induced cell scattering in human PC3 cells at 2.5 to 4.5 uM after 24 to 48 hrs by inverted microscopic assay; format: functional, cell-based
Outline: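 PC-3 cells seeded at 1000 per well and grown 3–4 days into discrete colonies. Stimulated with VEGF in growth medium with graded concentrations. After overnight (24 h) incubation, individual colonies observed by bright-field/inverted microscopy and photographed. Representative of three experiments.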

PC-3 [10] = assay: Induction of mitochondrial membrane potential loss in human PC3 cells after 24 hrs by JC1 staining based fluorescence microscopic method; format: functional, cell-based
Outline: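 Treated PC-3 cells (1 × 10^6 per well) washed with cold PBS and stained with JC-1 at 1 μM final for 30 min at 37 °C. Aggregates and monomers assessed by fluorescence microscopy.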

Homo sapiens [11] = species: Homo sapiens; assay: Inhibition of PI3K/Akt signaling in human PC3 cells assessed as downregulation of NF-kB expression after 24 hrs by Western blot method; format: cell-based; outline: as §2
[12] = biological target: Serine/threonine-protein kinase mTOR (Homo sapiens) (UniProt P42345); assay: Inhibition of mTOR phosphorylation in human PC3 cells at 2.5 to 4.5 uM after 24 hrs by Western blot method; format: cell-based; outline: as §2
Homo sapiens [13] = species: Homo sapiens; assay: Inhibition of PI3K/Akt in human PC3 cells assessed as reduction in NF-kB dependant MMP9 activation after 48 hrs by gelatin zymographic method; format: cell-based
Outline: (§3)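 Gelatin zymography. Subconfluent (70–80%) PC-3 cells in fresh medium incubated 48 h with increasing concentrations. Equal protein from conditioned media run on 7.5% SDS-PAGE containing 0.1% gelatin, 100 V, 3 h, 4 °C. Gels washed in 2% Triton X-100, incubated overnight at 37 °C in Tris-HCl pH 8.0/10 mM CaCl2 buffer, then Coomassie stained. BSA as loading control.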

PC-3 [14] = assay: Anti-invasive activity against human PC3 cells after 48 hrs by Boyden chamber assay; format: functional, cell-based
Outline: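 Matrigel (Boyden chamber) invasion kit used per manufacturer. PC-3 cells (1.2 × 10^6 per well) treated with graded concentrations or DMSO vehicle. Invaded cells counted per field and imaged at 20× magnification. Three independent experiments.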

PC-3 [15] = assay: Inhibition of colony formation in human PC3 cells at 2.5 to 4.5 uM after 5 days by crystal violet staining based inverted microscopic assay; format: functional, cell-based
Outline: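 Clonogenic assay. PC-3 cells (1 × 10^3 per well) plated, medium replaced after 24 h, then exposed to graded concentrations or DMSO vehicle for 5 days. Colonies stained with crystal violet, counted randomly and imaged at 20×. Three independent experiments.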

[16] = biological target: Serine/threonine-protein kinase mTOR (Homo sapiens) (UniProt P42345); assay: Inhibition of mTOR signaling in human PC3 cells assessed as reduction in S6K protein expression at 2.5 to 4.5 uM after 24 hrs by Western blot method; format: cell-based; outline: as §2
BPH-1 = assay: Antiproliferative activity against human BPH1 cells after 48 hrs by MTT assay; format: cell-based; settings: BPH-1, 48 h
Homo sapiens [17] = species: Homo sapiens; assay: Inhibition of PI3K/Akt in human PC3 cells assessed as reduction in NF-kB dependant MMP2 activation after 48 hrs by gelatin zymographic method; format: cell-based; outline: as §3
PC-3 [18] = assay: Anti-invasive activity against human PC3 cells assessed as increase in TIMP1 protein expression after 24 hrs by Western blot method; format: functional, cell-based; outline: as §2
PC-3 [19] = assay: Antimigratory activity against human PC3 cells assessed as reduction in wound closure after 48 hrs by inverted microscopic assay; format: functional, cell-based; settings: in the assay text read “24 hrs” for “48 hrs”
Outline: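 Scratch assay. PC-3 cells (5 × 10^5 per well) grown 24 h to a confluent monolayer, then serum-starved 24 h. Monolayer scratched with a pipette tip and washed, then treated in 1.0% serum medium with graded concentrations or DMSO for 24 h. Photographed at 20×. % wound closure = [1 – (area t1/area t0) × 100%].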

PC-3 [20] = assay: Effect on total AKT protein expression in human PC3 cells at 2.5 to 4.5 uM after 24 hrs by Western blot method; format: ADME, cell-based; settings: pc-3, 24 h; outline: as §2

Sequence of RAC-alpha serine/threonine-protein kinase (Homo sapiens) (P31749 whole entry): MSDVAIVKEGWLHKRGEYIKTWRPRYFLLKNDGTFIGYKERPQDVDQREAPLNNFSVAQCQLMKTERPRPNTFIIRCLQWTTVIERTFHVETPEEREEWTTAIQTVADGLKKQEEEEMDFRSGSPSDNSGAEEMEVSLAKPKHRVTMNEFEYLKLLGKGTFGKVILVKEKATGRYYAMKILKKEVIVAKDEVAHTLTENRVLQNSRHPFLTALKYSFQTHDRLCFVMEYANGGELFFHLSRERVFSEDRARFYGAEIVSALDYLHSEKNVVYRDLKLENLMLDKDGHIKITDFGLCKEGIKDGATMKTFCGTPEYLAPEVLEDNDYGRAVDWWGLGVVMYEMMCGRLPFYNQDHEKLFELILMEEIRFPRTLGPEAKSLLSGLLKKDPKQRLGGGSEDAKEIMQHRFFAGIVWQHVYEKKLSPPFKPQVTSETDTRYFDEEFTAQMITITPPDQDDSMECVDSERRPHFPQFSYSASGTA

SMILES	IC50 (MCF7)	IC50 (HCT-116)	IC50 (PC-3 [1])	also measured
COc1cc(/C=C/C(C)=O)ccc1OCc1cn(-c2ccccc2CO)nn1	65.8 µM	> 100 µM	50.3 µM	
COc1cc(/C=C/C(C)=O)ccc1OCc1cn(-c2c(F)cccc2F)nn1	2.03 µM	37.7 µM	24.2 µM	
COc1cccc(-n2cc(COc3ccc(/C=C/C(C)=O)cc3OC)nn2)c1	1.8 µM	29.6 µM	31.6 µM	
COc1cc(/C=C/C(C)=O)ccc1OCc1cn(-c2cc(F)cc(Br)c2)nn1	65.5 µM	45.4 µM	56.9 µM	
COc1ccc(-n2cc(COc3ccc(/C=C/C(C)=O)cc3OC)nn2)cc1	33.7 µM	21.3 µM	2.01 µM	
COc1cc(/C=C/C(C)=O)ccc1OCc1cn(-c2c(Cl)cccc2Cl)nn1	26.6 µM	2 µM	3.07 µM	inhibition (PC-3 [2]): Active; inhibition [3]: Active; Activity (PC-3 [4]): Non-Toxic; Activity (PC-3 [5]): Active; Activity (PC-3 [6]): Active; Activity (PC-3 [7]): Active; inhibition (Homo sapiens [8]): Active; inhibition (PC-3 [9]): Active; Activity (PC-3 [10]): Dose-dependent effect; inhibition (Homo sapiens [11]): Dose-dependent effect; inhibition [12]: Active; inhibition (Homo sapiens [13]): Dose-dependent effect; Activity (PC-3 [14]): Dose-dependent effect; inhibition (PC-3 [15]): Active; inhibition [16]: Active; IC50 (BPH-1): > 100 µM; inhibition (Homo sapiens [17]): Dose-dependent effect; Activity (PC-3 [18]): Dose-dependent effect; Activity (PC-3 [19]): Dose-dependent effect; Activity (PC-3 [20]): Non-Toxic
COc1cc(/C=C/C(C)=O)ccc1O [DEHYDROZINGERONE]	54.6 µM	34.8 µM	43.2 µM	
COc1cc(/C=C/C(C)=O)ccc1OCc1cn(-c2ccccc2)nn1	> 100 µM	67.3 µM	78.6 µM	
COc1cc(/C=C/C(C)=O)ccc1OCc1cn(-c2ccccc2OC)nn1	29.1 µM	25.7 µM	2.04 µM	
COc1cc(/C=C/C(C)=O)ccc1OCc1cn(-c2ccc(C(F)(F)F)c(C(F)(F)F)c2)nn1	87.4 µM	57.8 µM	67.2 µM	
COc1cc(/C=C/C(C)=O)ccc1OCc1cn(-c2ccc(-c3ccccc3)cc2)nn1	65.4 µM	65.2 µM	56.8 µM	
COc1cc(/C=C/C(C)=O)ccc1OCc1cn(-c2ccc(C)cc2)nn1	> 100 µM	76.6 µM	58.1 µM	
COc1cc(/C=C/C(C)=O)ccc1OCc1cn(-c2ccccc2O)nn1	> 100 µM	76.4 µM	59.2 µM	

Further lines, with some results ahead:

IC50 (MCF7)	IC50 (HCT-116)	IC50 (PC-3 [1])	SMILES	also measured
65.4 µM	49.7 µM	40.2 µM	C#CCOc1ccc(/C=C/C(C)=O)cc1OC	
2.19 µM	39 µM	48 µM	COc1cc(/C=C/C(C)=O)ccc1OCc1cn(-c2ccccc2Cl)nn1	
86.7 µM	> 100 µM	76.8 µM	COc1cc(/C=C/C(C)=O)ccc1OCc1cn(-c2ccc(NC(=O)c3ccccc3)cc2)nn1	
> 100 µM	78.9 µM	59.2 µM	CCOC(=O)c1ccc(-n2cc(COc3ccc(/C=C/C(C)=O)cc3OC)nn2)cc1	
75.9 µM	> 100 µM	42.1 µM	COc1cc(/C=C/C(C)=O)ccc1OCc1cn(-c2ccc(/N=N/c3ccccc3)cc2)nn1	
86.4 µM	76.2 µM	80.7 µM	COc1cc(/C=C/C(C)=O)ccc1OCc1cn(-c2ccc(C=O)cc2)nn1	
> 100 µM	96.3 µM	46.7 µM	COc1cc(/C=C/C(C)=O)ccc1OCc1cn(-c2ccc([N+](=O)[O-])cc2)nn1	

— ChEMBL document CHEMBL4261549 (Medchemcomm, 2017)
